Reference: PubChem BioAssay AID504502 (Broad Institute, 2011)
Active and inactive are the calls of the source.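 How the source made its calls: active means compounds whose fitted half-maximal growth inhibition concentration is at most ten times the top tested dose; inconclusive means flat curve with 30 to 70% inhibition, or poor fit; inactive means the rest.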

Experiments:
[1] = C. albicans growth inhibition with fluconazole, confirmation, CaCi-2, fluconazole present, retest, powder, set 6 (AID 504502); conditions: C. albicans CaCi-2 + fluconazole, Alamar Blue growth, 48 h; at 12 µM (top of the series)
Procedure, shortened: (§1)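 System: fluconazole-resistant Candida albicans strain CaCi-2; Times: 48 h growth at 37 °C, 2 h dye step; Technique: Alamar Blue fluorescence at 1:200 final, excitation 544 nm, emission 590 nm; Benchmarks: geldanamycin positive control.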

[2] = system: C. albicans CaCi-2 + fluconazole, Alamar Blue growth, 48 h; test: as above
Procedure, shortened: as §1

SMILES	activity change, negative = inhibition [1]	AC50 [2]
O=C(O)Cn1c2ccc(F)cc2c2nc3n(c(=O)c21)CCS3	0.059% (inactive)	
O=C(Cn1c2ccccc2c2nc3n(c(=O)c21)CCS3)N1CC=CC1		821 nM
O=C(Cn1c2ccccc2c2nc3n(c(=O)c21)CCS3)N1CCC(F)(F)CC1		1470 nM
COC(=O)Cn1nc(-c2cccc(F)c2)c2ccccc21		1170 nM
CC1CCN(CCn2c3ccccc3c3nc4n(c(=O)c32)CCS4)CC1	-9.05% (inactive)	
COC(=O)Cn1nc(C2CCCCC2)c2ccccc21		1800 nM
COC(=O)Cn1nc(C(C)(C)C)c2ccccc21	3% (inactive)	
CN1CCN(C(=O)Cn2c3ccccc3c3nc4n(c(=O)c32)CCS4)CC1		4740 nM
O=C(Cn1c2ccccc2c2nc3n(c(=O)c21)CCS3)N1CCC(F)(F)C1		3700 nM
O=C(Cn1c2ccc(F)cc2c2nc3n(c(=O)c21)CCS3)N1CCC(F)(F)CC1		391 nM
COC(=O)Cn1nc(-c2ccccc2)c2cccnc21	-41.1% (inactive)	
COC(=O)Cn1nc(-c2cccc(C)c2)c2ccccc21		646 nM
O=C(Cn1c2ccc(F)cc2c2nc3n(c(=O)c21)CCS3)N1CCC(F)(F)C1		717 nM
COC(=O)Cn1c2ccc(F)cc2c2nc3n(c(=O)c21)CCS3		2080 nM
COC(=O)Cn1nc(-c2cnco2)c2ccccc21	-10.5% (inactive)	
CCc1nn(CC(=O)OC)c2ccccc12	6.18% (inactive)	
COC(=O)Cn1nc(-c2cccc(OC)c2)c2ccccc21		348 nM
COC(=O)n1nc(-c2ccccc2)c2ccccc21	10.4% (inactive)	
CC1(O)CN(C(=O)Cn2c3ccccc3c3nc4n(c(=O)c32)CCS4)C1	-0.117% (inactive)	
O=C(Cn1c2ccccc2c2nc3n(c(=O)c21)CCS3)N1CCCC1		795 nM
O=C(Cn1c2ccc(F)cc2c2nc3n(c(=O)c21)CCS3)N1CC=CC1		276 nM
O=C(Cn1c2ccccc2c2nc3n(c(=O)c21)CCS3)N1CCCCC1		1250 nM
COC(=O)Cn1nc(-c2cccnc2)c2ccccc21	-23.4% (inactive)	
COC(=O)Cn1nc(C2CC2)c2ccccc21	0.132% (inactive)	
O=C(Cn1c2ccc(F)cc2c2nc3n(c(=O)c21)CCS3)N1CCCC1		298 nM
O=C(O)Cn1c2ccccc2c2nc3n(c(=O)c21)CCS3	-8.34% (inactive)	
